{"data": "Published values collected from several papers", "read-out": "cell growth or viability", "note": "Compare with care: the assays were run in different laboratories. pIC50: −log10 of the molar value."}
{"SMILES": "COc1cccc2c1C(=O)c1c(O)c3c(c(O)c1C2=O)C[C@@](O)(C(=O)CO)C[C@@H]3O[C@H]1C[C@H](N)[C@H](O)[C@H](C)O1", "cell line": "ChaGo-K-1", "assay": "MTT", "setting": "48 h", "endpoint": "IC50", "result": "0.65 µg/mL"}
{"SMILES": "CC(=O)OCCOC(=O)[C@]1(C)CC[C@]2(C)CC[C@]3(C)C4=CC=C5C(=CC(=O)C(O)=C5C)[C@]4(C)CC[C@@]3(C)[C@@H]2C1", "cell line": "AGS", "assay": "MTT", "setting": "48 h", "endpoint": "pIC50", "result": 6.37}
{"SMILES": "COc1c(C)c(OS(=O)(=O)c2ccc3ccccc3c2)c(C)c(OS(=O)(=O)c2ccc3ccccc3c2)c1C(=O)/C=C/c1ccccc1", "cell line": "KKU-M213", "assay": "SRB", "setting": "72 h", "endpoint": "pIC50", "result": "< 4.30"}
{"SMILES": "COc1ccc(Br)cc1/C=C/C(=O)c1ccc(NC(C)=O)cc1", "cell line": "MEF", "assay": "MTT", "setting": "72 h", "endpoint": "pIC50", "result": 6.00}
{"SMILES": "CCN1C(=O)N(c2c(F)c(OC)cc(OC)c2F)Cc2cnc3[nH]c(CN4CCOCC4)cc3c21", "cell line": "JMSU-1", "assay": "ATP luminescence", "setting": "96 h", "endpoint": "pIC50", "result": 8.06}
{"SMILES": "CCc1ccc(N2NC(=O)/C(=C/c3ccc(-c4ccc(S(=O)(=O)Nc5nccs5)cc4)o3)C2=O)cc1", "cell line": "MEF", "assay": "MTT", "setting": "72 h", "endpoint": "pIC50", "result": 4.30}
{"SMILES": "Cn1nnc2c(C(N)=O)ncn2c1=O", "cell line": "IMR-32", "endpoint": "pIC50", "result": 4.09}
{"SMILES": "Cn1nnc2c(C(=O)N3CCCC3)ncn2c1=O", "cell line": "U-87 MG", "assay": "resazurin", "setting": "7 days", "endpoint": "pIC50", "result": 4.77}
{"SMILES": "O=C1NCCc2[nH]c(-c3ccncc3)cc21", "cell line": "EKVX", "endpoint": "pIC50", "result": "< 5.00"}
{"SMILES": "CC1=C(O)C(=O)C=C2C1=CC=C1[C@@]2(C)CC[C@@]2(C)[C@@H]3C[C@](C)(C(=O)OCCCCCCCCO)CC[C@]3(C)CC[C@]12C", "cell line": "AGS", "assay": "MTT", "setting": "48 h", "endpoint": "pIC50", "result": 6.38}
{"SMILES": "C=CC(=O)Nc1cc(Nc2nccc(-c3cn(C)c4ccccc34)n2)c(OC)cc1N(C)CCN(C)C", "cell line": "PC-9", "assay": "ATP luminescence", "setting": "72 h", "endpoint": "pIC50", "result": 8.37}
{"SMILES": "Cc1ncn2c(=O)n(C)nnc12", "cell line": "U-87 MG", "assay": "resazurin", "setting": "7 days", "endpoint": "pIC50", "result": 5.52}
{"SMILES": "CC1=C(O)C(=O)C=C2C1=CC=C1[C@@]2(C)CC[C@@]2(C)[C@@H]3C[C@](C)(C(=O)OCCCn4ccc5ccccc54)CC[C@]3(C)CC[C@]12C", "cell line": "AGS", "assay": "MTT", "setting": "48 h", "endpoint": "pIC50", "result": 5.68}
{"SMILES": "C#CCSc1nc(Sc2nnnn2-c2ccccc2)c2nnn(Cc3ccc(OC)cc3)c2n1", "cell line": "Raji", "assay": "MTS", "setting": "6 days", "endpoint": "pIC50", "result": 5.48}
{"SMILES": "CC1=C(O)C(=O)C=C2C1=CC=C1[C@@]2(C)CC[C@@]2(C)[C@@H]3C[C@](C)(C(=O)OCCO)CC[C@]3(C)CC[C@]12C", "cell line": "AGS", "assay": "MTT", "setting": "48 h", "endpoint": "pIC50", "result": 6.33}
{"SMILES": "CCCCCCCCCCCC(=O)Oc1c(C)c(O)c(C(=O)/C=C/c2ccccc2)c(OC)c1C", "cell line": "KKU-M213", "assay": "SRB", "setting": "72 h", "endpoint": "pIC50", "result": "< 4.30"}
{"SMILES": "CC1=C(O)C(=O)C=C2C1=CC=C1[C@@]2(C)CC[C@@]2(C)[C@@H]3C[C@](C)(C(=O)OCCCOc4ccccc4)CC[C@]3(C)CC[C@]12C", "cell line": "AGS", "assay": "MTT", "setting": "48 h", "endpoint": "pIC50", "result": 5.87}
{"SMILES": "CC(C)[C@H](N)c1nc2cc(-c3ccncc3F)sc2c(=O)[nH]1", "cell line": "SHP77", "assay": "MTT", "endpoint": "pIC50", "result": 6.12}
{"SMILES": "COc1ccc(/C=C/C(=O)c2cc(Br)ccc(=O)c2O)cc1", "cell line": "MEF", "assay": "MTT", "setting": "72 h", "endpoint": "pIC50", "result": 5.22}
{"SMILES": "CC1=C(O)C(=O)C=C2C1=CC=C1[C@@]2(C)CC[C@@]2(C)[C@@H]3C[C@](C)(C(=O)OCCCN4C(=O)C5C=CC=CC5C4=O)CC[C@]3(C)CC[C@]12C (some centres unmarked)", "cell line": "AGS", "assay": "MTT", "setting": "48 h", "endpoint": "pIC50", "result": 6.43}
